These results are taken from ChEMBL document CHEMBL3627680, “An unprecedented dual antagonist and agonist of human Transglutaminase 2” (Bioorg Med Chem Lett, 2015).

Structures are written as SMILES. Residue numbers refer to the chain shown, from its start. Active and inactive are the calls of the source. The rule behind the calls is not given here.

The term Ki denotes a dissociation constant, usually derived from enzyme kinetics or from competition with a known ligand.

Assay [1] concerns the target T1, Protein-glutamine gamma-glutamyltransferase (Homo sapiens, UniProt P21980). In words: Competitive inhibition of recombinant human TG2 V224 mutant deamidation activity using Cbz-Gln-Gly as substrate preincubated for 30 mins followed by substrate addition by Lineweaver-Burk plot analysis in presence of 5 mM Ca2+. In a few lines: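 Deamidation of Cbz-Gln-Gly by the V224 allele of human TG2 (0.5 μM) was read by a GDH-coupled assay at 5 mM Ca2+. Michaelis-Menten data were collected at several inhibitor levels, and Ki was derived from Lineweaver-Burk analysis.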

Assay [2] has as its system Protein-glutamine gamma-glutamyltransferase (Homo sapiens), P21980 [UNDEFINED MUTATION]. In words: Effect on closed state of recombinant human TG2 V224 mutant at 500 uM after 1 hr by native PAGE analysis in presence of 1 mM MgCl2.
Assay [3] shares this test system. Nature of the assay: Effect on open state of recombinant human TG2 V224 mutant at 500 uM after 1 hr by native PAGE analysis in presence of 1 mM MgCl2.
Assay [4] deals with T1, Protein-glutamine gamma-glutamyltransferase. Nature of the assay: Non-competitive inhibition of recombinant human TG2 V224 mutant deamidation activity using Cbz-Gln-Gly as substrate preincubated for 30 mins followed by substrate addition by GDH-coupled assay in presence of 5 mM Ca2+. In short, it runs like this:
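V224 TG2 (0.5 μM) deamidation by GDH-coupled assay at 5 mM Ca2+. Rates measured across substrate concentrations at several inhibitor levels. Mode and Ki derived by Michaelis-Menten and Lineweaver-Burk analysis.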

In assay [5] the target is T2, Protein-glutamine gamma-glutamyltransferase (Homo sapiens) (UniProt P21980).
T2 sequence (whole entry): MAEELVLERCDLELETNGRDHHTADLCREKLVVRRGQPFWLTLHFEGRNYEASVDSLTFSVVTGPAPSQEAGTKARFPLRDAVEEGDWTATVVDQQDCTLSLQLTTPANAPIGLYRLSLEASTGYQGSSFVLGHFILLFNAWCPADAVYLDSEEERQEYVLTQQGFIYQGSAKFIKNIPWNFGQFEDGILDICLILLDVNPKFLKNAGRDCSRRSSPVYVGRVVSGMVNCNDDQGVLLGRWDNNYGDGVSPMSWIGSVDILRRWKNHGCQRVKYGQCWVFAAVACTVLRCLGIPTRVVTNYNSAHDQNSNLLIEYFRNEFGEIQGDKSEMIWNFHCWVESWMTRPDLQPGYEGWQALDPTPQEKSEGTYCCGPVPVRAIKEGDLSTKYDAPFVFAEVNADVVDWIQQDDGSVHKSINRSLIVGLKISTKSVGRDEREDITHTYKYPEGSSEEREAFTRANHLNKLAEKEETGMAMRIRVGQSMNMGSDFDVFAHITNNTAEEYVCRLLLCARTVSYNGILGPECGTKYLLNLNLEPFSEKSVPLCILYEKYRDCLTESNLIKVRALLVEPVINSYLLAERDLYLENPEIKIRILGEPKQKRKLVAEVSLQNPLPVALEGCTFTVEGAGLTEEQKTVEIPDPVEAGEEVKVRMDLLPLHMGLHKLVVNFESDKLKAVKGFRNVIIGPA
Nature of the assay: Activation of extracellular TG2 transamidating activity in human WI38 cells assessed as incorporation of 5-BP into fibronectin at 10 uM preincubated for 30 mins followed by 5-BP addition measured after 3 hrs by DAPI staining-based confocal fluorescence microscopic analysis. The following applies: WI-38. The format is cell-based. In a few lines:
(§1)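 WI-38 fibroblasts grown to confluence, pre-incubated 30 min with vehicle (1% DMSO) or compound, then incubated with 200 μM 5-(biotinamido)-pentylamine for 3 h. Cells fixed and stained to image 5-BP incorporation into extracellular matrix proteins as a measure of TG2 transamidation. Five images sampled per well.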

Assay [6] addresses T2, Protein-glutamine gamma-glutamyltransferase (Homo sapiens). Nature of the assay: Activation of extracellular TG2 transamidating activity in human WI38 cells assessed as incorporation of 5-BP into fibronectin at 1 uM preincubated for 30 mins followed by 5-BP addition measured after 3 hrs by DAPI staining-based confocal fluorescence microscopic analysis. It counts as cell-based. The following applies: WI-38. In short, it runs like this: as §1

For assay [7], the system named is Protein-glutamine gamma-glutamyltransferase (Homo sapiens), P21980 [UNDEFINED MUTATION]. In words: Activation of recombinant human TG2 V224 mutant deamidation activity using Cbz-Gln-Gly as substrate at 15 uM preincubated for 30 mins followed by substrate addition by GDH-coupled assay in presence of 0.6 mM Ca2+.
Assay [8] addresses T2, Protein-glutamine gamma-glutamyltransferase (Homo sapiens). In words: Inhibition of human TG2 truncated (1 to 466 amino acid residues) mutant at 15 uM in presence of 5 mM Ca2+. In short, it runs like this:
(§2)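 GDH-coupled deamidation with wild-type or truncated (1-466) TG2 at 0.5 μM enzyme and 5 mM Ca2+. Activity normalized to each protein's own maximum.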

Assay [9] concerns T3, Protein-glutamine gamma-glutamyltransferase (Homo sapiens), P21980 [R580A].
T3 sequence (whole entry): T2 sequence (whole entry) with R580A
Nature of the assay: Activation of recombinant human TG2 R580A mutant deamidation activity using Cbz-Gln-Gly as substrate at 10 uM preincubated for 30 mins followed by substrate addition by GDH-coupled assay in presence of 3 mM Ca2+/500 uM GMP-PNP. In a few lines:
(§3)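 GDH-coupled deamidation assay comparing wild-type and R580A TG2 at 0.5 μM enzyme and 3 mM Ca2+, with and without GMP-PNP.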

Assay [10] has as its target T2, Protein-glutamine gamma-glutamyltransferase (Homo sapiens). In words: Inhibition of wild type human TG2 deamidation activity using Cbz-Gln-Gly as substrate preincubated for 30 mins followed by substrate addition by GDH-coupled assay in presence of 5 mM Ca2+. In short, it runs like this:
as §2

Assay [11] has the same target. In words: Inhibition of wild type human TG2 at 15 uM in presence of 5 mM Ca2+. In short, it runs like this: as §2
Assay [12] deals with Protein-glutamine gamma-glutamyltransferase (Homo sapiens), P21980 [UNDEFINED MUTATION]. In words: Inhibition of human TG2 E447Q/E451Q/E452Q/E454Q mutant deamidation activity using Cbz-Gln-Gly as substrate preincubated for 30 mins followed by substrate addition by GDH-coupled assay in presence of 5 mM Ca2+.
In assay [13] the test system is T3, Protein-glutamine gamma-glutamyltransferase (Homo sapiens), P21980 [R580A]. In words: Inhibition of recombinant human TG2 R580A mutant deamidation activity using Cbz-Gln-Gly as substrate at 10 uM preincubated for 30 mins followed by substrate addition by GDH-coupled assay in presence of 3 mM Ca2+. In short, it runs like this: as §3
Assay [14] deals with Protein-glutamine gamma-glutamyltransferase (Homo sapiens), P21980 [UNDEFINED MUTATION]. Nature of the assay: Effect on closed state of recombinant human TG2 V224 mutant at 100 uM after 1 hr by native PAGE analysis.
For assay [15] the test system is unchanged. Nature of the assay: Effect on open state of recombinant human TG2 V224 mutant at 100 uM after 1 hr by native PAGE analysis.
Assay [16] shares this test system. In words: Inhibition of human TG2 E396Q/N398S/D400N mutant deamidation activity using Cbz-Gln-Gly as substrate preincubated for 30 mins followed by substrate addition by GDH-coupled assay in presence of 5 mM Ca2+.
The test system is the same in assay [17]. In words: Activation of recombinant human TG2 V224 mutant deamidation activity using Cbz-Gln-Gly as substrate preincubated for 30 mins followed by substrate addition by GDH-coupled assay in presence of 0.5 to 0.7 mM Ca2+.
Assay [18] shares this test system. Nature of the assay: Activation of recombinant human TG2 V224 mutant transamidating activity assessed as 5-BP incorporation into immobilized N-N-dimethylcasein at 15 uM preincubated for 30 mins followed by 5-BP addition measured after 1 hr by streptavidin-based microtiter plate assay in presence of 0.6 mM Ca2+/100 uM GMP-PNP. In a few lines: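 Transamidation microtiter assay: 5-BP incorporated into immobilized N,N-dimethylcasein by V224 TG2 at 0.6 mM Ca2+ plus 100 μM GMP-PNP, with incorporated biotin quantified with streptavidin.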

The test system is the same in assay [19]. Nature of the assay: Activation of recombinant human TG2 V224 mutant deamidation activity using Cbz-Gln-Gly as substrate at 25 uM preincubated for 30 mins followed by substrate addition by GDH-coupled assay in presence of 0.6 mM Ca2+.

Turning to `Nc1nc2c(ncn2[C@@H]2O[C@H](COP(=O)(O)OP(=O)(O)NP(=O)(O)O)[C@@H](O)[C@H]2O)c(=O)[nH]1` [PHOSPHOAMINOPHOSPHONIC ACID GUANYLATE ESTER], the Ki in [1] was 27 µM. In addition, the result in assay [2] and in assay [3] was inactive.
Regarding `O=C1Nc2ccccc2/C1=C\C(=O)c1cccnc1`, in [4], the inhibitory constant (Ki) worked out at 86 µM.
In the case of `O=C1Nc2cccc(Cl)c2/C1=C\C(=O)c1ccc(Cl)cc1`, the Ki in assay [4] is 47 µM. The result in [5] was inactive. For the same compound, in assay [6], the result was Active.
Turning to `COc1ccccc1C(=O)/C=C1/C(=O)Nc2cccc(Cl)c21`, the outcome in assay [7], in [9], in assay [17], in [6] and in assay [18] was Active. Moreover, the inhibition result in assay [8], in assay [10], in assay [11], in assay [13] and in assay [16] was “Active” each time. Moreover, the inhibition entry in [12] was “inactive”. The result in assay [14], in assay [15] and in [5] was inactive. In addition, the inhibitory constant (Ki) in assay [4] was 3.3 µM.
Consider `O=C(/C=C1/C(=O)N(c2ccccc2)c2cccc(Cl)c21)c1cccnc1`, for which, in assay [19], the outcome was Active. For the same compound, the Ki in [4] worked out at 9.1 µM.
